Two molecules from ChEMBL document CHEMBL1149590, “Synthesis and evaluation of homo-bivalent GnRHR ligands” (Bioorg Med Chem, 2007) can be followed below.

For assay [1], the target named is T1, Gonadotropin-releasing hormone receptor (Homo sapiens, UniProt P30968).
T1 sequence (P30968 whole entry): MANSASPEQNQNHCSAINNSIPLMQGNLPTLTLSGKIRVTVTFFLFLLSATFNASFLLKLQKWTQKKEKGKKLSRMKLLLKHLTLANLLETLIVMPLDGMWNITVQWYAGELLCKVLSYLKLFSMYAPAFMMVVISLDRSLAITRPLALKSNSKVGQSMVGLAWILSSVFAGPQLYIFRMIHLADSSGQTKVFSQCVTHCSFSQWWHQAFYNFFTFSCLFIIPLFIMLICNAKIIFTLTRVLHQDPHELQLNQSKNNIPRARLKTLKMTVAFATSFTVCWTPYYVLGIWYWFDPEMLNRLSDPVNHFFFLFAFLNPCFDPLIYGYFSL
The assay can be described thus: Antagonist activity at human GnRHR expressed in CHO cells after 30 mins by luciferase reporter gene assay. In kind it is functional, cell-based.

In assay [2] the target is T2, Gonadotropin-releasing hormone receptor (Homo sapiens) (UniProt P30968).
T2 sequence (whole entry): T1 sequence (P30968 whole entry)
The experiment in a line: Displacement of [125I]triptorelin from human GnRHR expressed in CHO cells at 1 uM. In kind it is cell-based. In short, it runs like this: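 Single-point displacement at 1 μM test compound. CHO membranes bearing wild-type human GnRHR (20 µg protein) incubated 45 min at 22 °C with [125I]triptorelin (30,000 cpm) in Tris-HCl pH 7.4 containing MgCl2 and BSA. Nonspecific binding taken with 1 µM ganirelix, total binding with buffer. Bound radioligand recovered by filtration and gamma-counted; percent displacement reported.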
Background: In a radioligand displacement assay an active substance lowers the binding of a labelled ligand.

The target in assay [3] is T1, Gonadotropin-releasing hormone receptor. The experiment in a line: Displacement of [125I]triptorelin from human GnRHR expressed in CHO cells. In kind it is cell-based. In short, it runs like this: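 Membranes from CHO cells expressing wild-type human GnRHR (20 µg protein) incubated with [125I]triptorelin (30,000 cpm) and five competitor concentrations in 50 mM Tris-HCl pH 7.4, 2 mM MgCl2, 0.1% BSA, 45 min at 22 °C. Nonspecific binding defined with 1 µM ganirelix. Filtration, gamma counting. Ki from IC50 via Cheng-Prusoff (Kd 1.1 nM); at least three experiments in duplicate.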

Structures are written as SMILES.

As a reminder, the IC50 is the point on the concentration scale where inhibition reaches its midpoint. Low readings indicate greater potency, high ones weaker potency. What is called Ki is the equilibrium dissociation constant of an inhibitor or competing ligand from its target. Read a low Ki as a stronger hold on the target. In turn, `CCNC(=O)Nc1ccc(-c2nc3n(Cc4c(F)cccc4F)cc(C(=O)OCC)c(=O)n3c2CN(CC(=O)NCc2cn(CCOCCOCCn3cc(CNC(=O)CN(Cc4ccccc4)Cc4c(-c5ccc(NC(=O)NCC)cc5)nc5n(Cc6c(F)cccc6F)cc(C(=O)OCC)c(=O)n45)nn3)nn2)Cc2ccccc2)cc1` showed a concentration for half-maximal inhibition (IC50) in assay [1] of 832 nM. In assay [2], the Activity came out at 84%. For the same molecule, the affinity in assay [3] corresponds to a Ki of 58.9 nM.

Consider `C#CCNC(=O)Nc1ccc(-c2nc3n(Cc4c(F)cccc4F)cc(C(=O)OCC)c(=O)n3c2CN(C)Cc2ccccc2)cc1`, for which the IC50 in assay [1] was 676 nM. The same molecule yielded an Activity in assay [2] of 98%. The molecule also gave a Ki in assay [3] of 1.35 nM.
